Source: ChEMBL document CHEMBL1154881, “Synthesis and antimicrobial activities of novel 1,5-diaryl pyrazoles” (2010)
Values after ≈ are worked out from the molar mass of the structure shown.

Key:
Aspergillus fumigatus = experiment: Antifungal activity against Aspergillus fumigatus NCIM 902 after 3 to 4 days by serial plate dilution method; type: functional
How it was run: (§1)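 Sabouraud's agar (peptone 1 g, D-glucose 4 g, agar 2 g per 100 ml water, pH 5.7) plates were lawned with spore suspension (a loopful in 3 ml normal saline) and dried 1 h at 37 °C. Wells were punched and filled with compound in DMSO at 10–50 mg/ml, with a DMSO control. Plates in triplicate, 37 °C for 3–4 days.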

Escherichia coli [1] = experiment: Antibacterial activity against Escherichia coli ATTC 25922 after 24 hrs by disk diffusion method; type: functional
How it was run: (§2)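 Disc diffusion, each concentration tested in triplicate on nutrient agar seeded separately with fresh bacteria. Incubation 37 °C, 24 h. Solvent and growth controls included. Zones of inhibition recorded. The K. pneumoniae strain was recultured.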

Klebsiella pneumoniae [2] = experiment: Antibacterial activity against Klebsiella pneumoniae after 24 hrs by disk diffusion method; type: functional; how it was run: as §2
Talaromyces marneffei [3] = experiment: Antifungal activity against Penicillium marneffei after 3 to 4 days by serial plate dilution method; type: functional; how it was run: as §1
Aspergillus flavus = experiment: Antifungal activity against Aspergillus flavus NCIM 524 after 3 to 4 days by serial plate dilution method; type: functional; how it was run: as §1
Klebsiella pneumoniae [4] = experiment: Antibacterial activity against Klebsiella pneumoniae after 24 hrs by broth dilution method; type: functional
Staphylococcus aureus [5] = experiment: Antibacterial activity against Staphylococcus aureus ATTC 25923 after 24 hrs by disk diffusion method; type: functional; how it was run: as §2
[6] = test system: Trichophyton mentagrophytes; experiment: Antifungal activity against Trichophyton mentagrophytes after 3 to 4 days by serial plate dilution method; type: functional; how it was run: as §1
Pseudomonas aeruginosa [7] = experiment: Antibacterial activity against Pseudomonas aeruginosa ATTC 27853 after 24 hrs by disk diffusion method; type: functional; how it was run: as §2
Staphylococcus aureus [8] = experiment: Antibacterial activity against Staphylococcus aureus ATTC 25923 after 24 hrs by broth dilution method; type: functional; details: ATTC 25923, 24 h
Escherichia coli [9] = experiment: Antibacterial activity against Escherichia coli ATTC 25922 after 24 hrs by broth dilution method; type: functional; details: ATTC 25922, 24 h
[10] = test system: Trichophyton mentagrophytes; experiment: Antifungal activity against Trichophyton mentagrophytes at 10 to 50 ug/ml after 3 to 4 days; type: functional
Talaromyces marneffei [11] = experiment: Antifungal activity against Penicillium marneffei at 10 to 50 ug/ml after 3 to 4 days; type: functional
Klebsiella pneumoniae [12] = experiment: Antibacterial activity against Klebsiella pneumoniae after 24 hrs by […]
Pseudomonas aeruginosa [13] = experiment: Antibacterial activity against Pseudomonas aeruginosa ATTC 27853 after 24 hrs by broth dilution method; type: functional; details: ATTC 27853, 24 h

| Structure (SMILES) | inhibition zone (IZ) (Aspergillus fumigatus) | inhibition zone (IZ) (Escherichia coli [1]) | inhibition zone (IZ) (Klebsiella pneumoniae [2]) | inhibition zone (IZ) (Talaromyces marneffei [3]) | inhibition zone (IZ) (Aspergillus flavus) | MIC (Klebsiella pneumoniae [4]) | inhibition zone (IZ) (Staphylococcus aureus [5]) | inhibition zone (IZ) [6] | inhibition zone (IZ) (Pseudomonas aeruginosa [7]) | MIC (Staphylococcus aureus [8]) | MIC (Escherichia coli [9]) | MIC [10] | MIC (Talaromyces marneffei [11]) | MIC (Klebsiella pneumoniae [12]) | MIC (Pseudomonas aeruginosa [13]) |
| --- | --- | --- | --- | --- | --- | --- | --- | --- | --- | --- | --- | --- | --- | --- | --- |
| C#CCN1CCN(C(=O)c2cc(-c3ccc(Cl)cc3)n(-c3ccc(F)cc3)n2)CC1 | 19 mm | 18 mm | 17 mm | 18 mm | <10 mm | 50 µg/mL (≈ 118 µM) | 18 mm | <10 mm | <10 mm | 12.5 µg/mL (≈ 29.6 µM) | 50 µg/mL (≈ 118 µM) | – | – | – | – |
| CCOC(=O)c1sc(-c2cc(-c3ccc(Cl)cc3)n(-c3ccc(F)cc3)n2)nc1C | 18 mm | 18 mm | 19 mm | 19 mm | 22 mm | 50 µg/mL (≈ 113 µM) | 16 mm | 20 mm | 19 mm | 12.5 µg/mL (≈ 28.3 µM) | 12.5 µg/mL (≈ 28.3 µM) | 12.5 µg/mL (≈ 28.3 µM) | 12.5 µg/mL (≈ 28.3 µM) | – | – |
| O=C1CCN(C(=O)c2cc(-c3ccc(Cl)cc3)n(-c3ccc(F)cc3)n2)CC1 | 26 mm | 27 mm | 25 mm | 29 mm | 18 mm | – | 24 mm | 24 mm | 18 mm | 12.5 µg/mL (≈ 31.4 µM) | 12.5 µg/mL (≈ 31.4 µM) | 50 µg/mL (≈ 126 µM) | 12.5 µg/mL (≈ 31.4 µM) | 12.5 µg/mL (≈ 31.4 µM) | 12.5 µg/mL (≈ 31.4 µM) |
